This note sets out measurements from ChEMBL document CHEMBL4368901 (J Med Chem, 2019).

Data set [1] deals with A549. Put plainly: Antiproliferative activity against human A549 cells after 5 days by EZMTT reagent-based assay. Type of data set: functional, cell-based. As to conditions: A549, 120 h.
Data set [2] is described as follows: Solubility of compound. Type of data set: physicochemical.
The nature of data set [3]: Inhibition of GDH (unknown origin) using NADP+ and glutamate as substrate preincubated for 0.5 hrs followed by substrate addition and measured after 1 hr by EZMTT reagent-based UV-Vis absorbance assay. Details: species or system Homo sapiens.
The test system of data set [4] is A549. Kind of data set: Antiproliferative activity against human A549 cells after 5 days by EZMTT reagent-based assay relative to control. Type of data set: functional.
For data set [5], the system named is HCT-116. Kind of data set: Antitumor activity against human HCT116 cells xenografted in nude mouse assessed reduction in tumor weight at 10 mg/kg, […] relative to control. It is filed as functional. More on the design: scale not given: the % may be the effect or the level left.
The subject of data set [6] is HCT-116. Kind of data set: Antitumor activity against human HCT116 cells xenografted in nude mouse assessed induction of tumor necrosis at 10 mg/kg, […] by hematoxylin and eosin staining-based assay. It is filed as functional, organism-based.
The test system of data set [7] is H22. Kind of data set: Antiproliferative activity against mouse H22 cells after 5 days by EZMTT reagent-based assay relative to control. Type of data set: functional.
A short description of data set [8]: Retention time of compound in mouse liver microsomes at 50 uM by LC-MS/MS analysis. Type of data set: ADME, Microsome.
Data set [9] has as its system H22. Put plainly: Antitumor activity against mouse H22 cells transplanted in ICR mouse assessed as reduction in tumor size at 10 mg/kg, sc administered once daily for 10 consecutive days relative to control. It is filed as functional, organism-based. The method, boiled down:
(§1)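 H22 liver cancer model in young SPF ICR mice, n=10 per group. Compound given subcutaneously once daily at 10 mg/kg, 10 injections; the control group received N.S. End-point tumour size and weight, body weight and survival were recorded. Treated groups were compared with control by unpaired t test.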

Data set [10] in a line: Metabolic stability in ICR mouse blood after 2 hrs by HPLC analysis. It is filed as ADME, tissue-based. The method, boiled down: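 Compound was incubated in blood for 2 h and its remaining concentration was quantified by HPLC.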
Data set [11] deals with CAKI-1. Kind of data set: Antiproliferative activity against human Caki1 cells after 5 days by EZMTT reagent-based assay. It is filed as functional, cell-based. As to conditions: CAKI-1, 120 h.
The subject of data set [12] is HCT-116. Kind of data set: Antiproliferative activity against human HCT116 cells after 5 days by EZMTT reagent-based assay relative to control. Type of data set: functional.
Data set [13] relates to H22. Put plainly: Antitumor activity against mouse H22 cells transplanted in ICR mouse assessed as increase in mouse survival at 10 mg/kg, sc administered once daily for 10 consecutive days relative to control. It is filed as functional, organism-based.
A short description of data set [14]: Metabolic stability in mouse liver microsomes at 50 uM after 4 hrs in presence of NADPH by HPLC analysis. Type of data set: ADME, Microsome. As to conditions: read-out: Stability. The method, boiled down: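 Compound was incubated with mouse liver microsomes for 4 h, with coumarin as the control. The remaining level was quantified by HPLC using UV absorbance at 254 nm.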

The subject of data set [15] is H22. Put plainly: Antiproliferative activity against mouse H22 cells after 5 days by EZMTT reagent-based assay. It is filed as functional, cell-based. As to conditions: H22, 120 h.
Data set [16] in a line: Drug level in tumor of mouse H22 cells transplanted ICR mouse at 10 mg/kg, sc administered once daily for 10 consecutive days by HPLC analysis. It is filed as ADME, organism-based, Neoplasm. As to conditions: in vivo. In short, it runs like this:
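Compound accumulation was measured in end-point tumours from H22-bearing ICR mice after once-daily subcutaneous 10 mg/kg dosing, 10 injections. Tumour content was analysed by HPLC.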

Data set [17] deals with HCT-116. Kind of data set: Antiproliferative activity against human HCT116 cells after 5 days by EZMTT reagent-based assay. Type of data set: functional, cell-based. As to conditions: HCT-116, 120 h.
The test system of data set [18] is CAKI-1. Put plainly: Antiproliferative activity against human Caki1 cells after 5 days by EZMTT reagent-based assay relative to control. Type of data set: functional.
For data set [19], the system named is A549. Kind of data set: Induction of ROS generation in human A549 cells at 10 uM after 12 hrs by DCFH-DA staining-based fluorescence microscopic analysis. Type of data set: functional, cell-based. In short, it runs like this:
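A549 cells were seeded at 10000 per well and exposed to compound at 0, 3 or 10 µM for 12 h. ROSUP at 100 µg/ml served as the positive control, alongside untreated cells. ROS was then assessed.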

The subject of data set [20] is HCT-116. Put plainly: Antitumor activity against human HCT116 cells xenografted in nude mouse assessed reduction in tumor weight at 10 mg/kg, sc administered for 14 consecutive days. It is filed as functional, organism-based. In short, it runs like this: (§2)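 HCT116 xenografts in young SPF nude mice, n=6 per group. Compound given at 10 mg/kg subcutaneously, […]; the control group received N.S. End-point tumour weight, tumour growth and body weight were recorded. End-point tumours were H&E stained to assess tissue damage. Weights were compared by unpaired t test.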

The subject of data set [21] is HCT-116. Put plainly: Antitumor activity against human HCT116 cells xenografted in nude mouse assessed reduction in tumor size at 10 mg/kg, sc administered for 14 consecutive days. Type of data set: functional, organism-based. The method, boiled down: as §2
For data set [22], the system named is H22. Put plainly: Antitumor activity against mouse H22 cells transplanted in ICR mouse assessed as reduction in tumor weight at 10 mg/kg, sc administered once daily for 10 consecutive days relative to control. Type of data set: functional. The method, boiled down: as §1
Data set [23] is described as follows: Drug metabolism mouse liver microsomes assessed as metabolite formation due to loss of terminal pyridine and oxygen at 50 uM by LC-MS/MS analysis. It is filed as ADME, Microsome.
The test system of data set [24] is H22. Put plainly: Antitumor activity against mouse H22 cells transplanted in ICR mouse assessed as induction of foam-like histiocytic reaction at tumor region at 10 mg/kg, sc administered once daily for 10 consecutive days by hematoxylin and eosin staining-based assay. It is filed as functional, organism-based.
Data set [25] has as its system H22. Kind of data set: Antitumor activity against mouse H22 cells transplanted in ICR mouse assessed as induction of tumor deterioration at 10 mg/kg, sc administered once daily for 10 consecutive days by hematoxylin and eosin staining-based assay. Type of data set: functional, organism-based.
For data set [26], the target named is T1, Glutaminase kidney isoform, mitochondrial (Homo sapiens, UniProt O94925).
T1 sequence (O94925 whole entry): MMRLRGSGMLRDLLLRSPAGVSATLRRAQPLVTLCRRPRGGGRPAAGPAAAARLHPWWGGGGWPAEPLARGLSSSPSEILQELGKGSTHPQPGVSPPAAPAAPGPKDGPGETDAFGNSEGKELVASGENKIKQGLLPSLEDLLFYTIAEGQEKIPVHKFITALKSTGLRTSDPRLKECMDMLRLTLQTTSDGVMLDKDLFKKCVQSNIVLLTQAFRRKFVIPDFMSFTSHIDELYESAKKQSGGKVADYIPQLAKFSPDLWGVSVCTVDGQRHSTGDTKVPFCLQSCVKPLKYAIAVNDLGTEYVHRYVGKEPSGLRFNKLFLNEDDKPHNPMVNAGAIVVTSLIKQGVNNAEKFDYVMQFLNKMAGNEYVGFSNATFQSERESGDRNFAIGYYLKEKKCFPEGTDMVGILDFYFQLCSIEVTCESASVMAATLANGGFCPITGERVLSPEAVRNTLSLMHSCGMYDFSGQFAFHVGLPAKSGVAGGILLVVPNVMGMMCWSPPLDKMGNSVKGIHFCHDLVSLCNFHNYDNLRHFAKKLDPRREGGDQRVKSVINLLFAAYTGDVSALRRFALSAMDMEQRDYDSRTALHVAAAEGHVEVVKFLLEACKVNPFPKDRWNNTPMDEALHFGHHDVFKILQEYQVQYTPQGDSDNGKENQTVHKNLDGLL
Put plainly: Inhibition of human KGA preincubated for 15 to 30 mins followed by substrate addition and measured after 3 to 4 hrs by GDH-EZMTT reagent-based GDH coupled assay.

Data set [27] has as its system H22. Kind of data set: Antitumor activity against mouse H22 cells transplanted in ICR mouse assessed as induction of fibrous hyperplasia at tumor region at 10 mg/kg, sc administered once daily for 10 consecutive days by hematoxylin and eosin staining-based assay. It is filed as functional, organism-based.
The subject of data set [28] is H22. Kind of data set: Antitumor activity against mouse H22 cells transplanted in ICR mouse assessed as induction of scattered deformed nuclei at tumor region at 10 mg/kg, sc administered once daily for 10 consecutive days by hematoxylin and eosin staining-based assay. It is filed as functional, organism-based.
Data set [29] relates to H22. Put plainly: Antitumor activity against mouse H22 cells transplanted in ICR mouse assessed as induction of inflammatory cell infiltration at tumor region at 10 mg/kg, sc administered once daily for 10 consecutive days by hematoxylin and eosin staining-based assay. It is filed as functional, organism-based.

Active and inactive are the calls of the source. No cut-off for these calls is given here.

Regarding `O=C(Cc1ccccc1)Nc1nnc(CCCCc2nnc(NC(=O)Cc3ccccc3)s2)s1`, the IC50 (in the data set with A549 [1]; in data set [3]) was more than 13000 nM each time. The solubility entry in data set [2] was “Insoluble”. This molecule gave an Imax in the data set on A549 [4] of 0%.
The molecule `O=C(Cc1cccc(OC(F)(F)F)c1)Nc1ccc(CCCCc2nnc(NC(=O)Cc3ccccn3)[se]2)nn1` yielded an Activity in the data set with HCT-116 [5] of 40%. Moreover, the result with HCT-116 [6], in the data set with H22 [9], in the data set on H22 [13] and in the data set with A549 [19] was Active. Besides, the 50% inhibitory concentration (IC50) was 17 nM in the data set with A549 [1]; 19 nM with CAKI-1 [11]; 6780 nM in the data set on H22 [15]; 9 nM in the data set on HCT-116 [17]; more than 13000 nM in data set [3]. Further, the Imax with H22 [7] was found to be 75%; with HCT-116 [12], 90%; with CAKI-1 [18] it was 89%; with A549 [4] it was 82%. The Retention_time in data set [8] is given as 8.2 min. Also, the Stability result in data set [10] is given as “Stable”. In [14], the remaining at 4 h, 50 µM came to 50%. Moreover, the Drug uptake result in data set [16] was “Active”.
For `O=C(Cc1cccc(OC(F)(F)F)c1)Nc1ccc(CCCCc2nnc(NC(=O)Cc3ccccn3)s2)nn1`, the outcome with HCT-116 [20], with HCT-116 [6], with HCT-116 [21], in the data set with H22 [9], in the data set on H22 [22] and in the data set with A549 [19] was Active. Moreover, the Imax stood at 44% in the data set with H22 [7], 90% with HCT-116 [12], 88% with CAKI-1 [18] and 82% in the data set on A549 [4]. The molecule also registered a Retention_time in data set [8] of 7.97 min. Besides, the Stability result in data set [10] is on record as “Stable”. Besides, the remaining at 4 h, 50 µM in data set [14] was 46%. Besides, the half-maximal inhibitory concentration (IC50) was more than 10000 nM with H22 [15], 28 nM with HCT-116 [17] and more than 13000 nM in data set [3]. Moreover, in data set [23], the Drug metabolism result is given as “Metabolite_Detected”.
As for `COc1ccc2c(c1)c(CC(=O)Nc1nnc(CCCCc3ccc(NC(=O)Cc4cccc(OC(F)(F)F)c4)nn3)[se]1)cn2C`, the IC50 is 10 nM in the data set on A549 [1]; 20 nM in the data set with CAKI-1 [11]; 4050 nM in the data set on H22 [15]; 20 nM in the data set with HCT-116 [17]; 10 nM in data set [26]; more than 13000 nM in data set [3]. Further, the Imax in the data set with H22 [7] amounted to 70%; in the data set on HCT-116 [12] it was 92%; in the data set on CAKI-1 [18], 90%; with A549 [4] it was 90%. Further, the result with H22 [24], in the data set on H22 [25], in the data set on H22 [27], with H22 [28] and with H22 [29] was Active. In [8], this molecule registered a Retention_time of 10.7 min. Moreover, the Stability result in data set [10] was “Stable”. The Activity in the data set on H22 [22] is listed as 40%. Besides, in data set [14], the remaining at 4 h, 50 µM amounted to 30%. In addition, in data set [16], the Drug uptake result is reported as “Active”.
